pEC50, pIC50: −log10 of the molar value. The source made the active and inactive calls. The rule behind the calls is not given here.
What was measured:
[1] = target: T1, Corticotropin-releasing factor receptor 1 (Homo sapiens, UniProt P34998); assay: Displacement of [125I]-CRF from human CRF1 receptor expressed in CHO-K1 cells after 2 hrs by gamma counting; format: cell-based
T1 sequence (P34998 whole entry): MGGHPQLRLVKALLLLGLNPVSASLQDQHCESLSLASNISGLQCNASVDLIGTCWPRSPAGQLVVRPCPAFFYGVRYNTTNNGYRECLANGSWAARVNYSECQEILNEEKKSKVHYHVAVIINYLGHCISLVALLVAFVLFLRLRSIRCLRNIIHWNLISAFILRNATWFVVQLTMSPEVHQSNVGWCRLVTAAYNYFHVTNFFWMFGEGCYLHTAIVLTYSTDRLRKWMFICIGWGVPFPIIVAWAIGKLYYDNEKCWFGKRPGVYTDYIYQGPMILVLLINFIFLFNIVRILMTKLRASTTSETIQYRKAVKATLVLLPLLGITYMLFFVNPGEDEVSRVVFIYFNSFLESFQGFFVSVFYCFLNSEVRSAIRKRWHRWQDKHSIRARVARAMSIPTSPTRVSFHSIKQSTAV
Procedure, shortened: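 Crude membranes were made from CRF1-expressing CHO-K1 cells in 50 mmol/l Tris-HCl with 10 mmol/l MgCl, 2 mmol/l EDTA and aprotinin. Membranes were incubated with 125I human/rat CRF (0.5 nmol/l solution added) and test compound (1~10000 nmol/L) for 2 h at room temperature. Bound and free ligand were separated by centrifugation and the pellet washed with PBS/0.01% Triton X-100, then gamma-counted. Nonspecific binding was defined with 1 µmol/l unlabeled CRF. IC50 was taken from concentration–response curves.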

[2] = target: T1, Corticotropin-releasing factor receptor 1; assay: Antagonist activity at human CRF1 receptor expressed in CHO-K1 cells assessed as inhibition of CRF-induced cAMP accumulation after 15 mins by cAMP enzyme immunoassay; format: functional, cell-based
Procedure, shortened: (§1)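 CRF1-expressing CHO-K1 cells seeded at 1×10^4 cells/well and cultured overnight. Cells were washed with F-12 and preincubated 10 min at 37 °C in F-12 containing 1 mmol/l IBMX. Test compound (1–10000 nmol/l) was then added together with CRF (10 nmol/l in the added medium). After 15 min at 37 °C, intracellular cAMP was measured by enzyme immunoassay. IC50 was taken from concentration–response curves.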

[3] = AUC (0 to infinity) in rat at 1 mg/kg, iv; format: ADME, organism-based; design: dose 1 mg/kg, route intravenous, time infinity; conditions: plasma
Procedure, shortened: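 Single iv dose of 1 mg/kg in saline containing 30% HP-β-CD (w/v), given to fasted male rats (n = 4). Plasma stored at -70 °C. AUC derived from the plasma concentration time course.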

[4] = Ratio of drug level in brain to plasma in rat at 10 mg/kg, po after 1 hr; format: ADME, organism-based; design: dose 10 mg/kg, route oral; conditions: read-out: BPR
Procedure, shortened: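 Rats were dosed orally at 10 mg/kg. Kp was calculated as brain content divided by plasma concentration, 1.0 h after dosing.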

[5] = AUC (0 to infinity) in rat at 10 mg/kg, po; format: ADME, organism-based; design: time infinity, dose 10 mg/kg, route oral; conditions: plasma
Procedure, shortened: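 Single oral dose of 10 mg/kg in saline containing 0.5% MC (w/v), given to fasted male rats (n = 4). Heparinized jugular vein blood taken at 1, 2, 4, 6, 8, 24, 48, 72 h. Plasma stored at -70 °C. AUC to infinity derived from the plasma concentration time course.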

[6] = Total clearance in rat at 1 mg/kg, iv; format: ADME, organism-based; design: dose 1 mg/kg, route intravenous; conditions: in vivo
Procedure, shortened: (§2)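 Fasted male rats (n = 4) received 1 mg/kg iv in saline/30% HP-β-CD or 10 mg/kg po in saline/0.5% MC. Jugular blood was sampled up to 72 h, and plasma obtained by centrifugation and stored at -70 °C. AUC, Cmax, Tmax, T1/2, Vss and CL were derived from plasma concentration–time courses. F = dose-normalized AUCpo/AUCiv ×100.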

Rattus norvegicus = assay: Anxiolytic activity against swim-stress-induced anxiety like behavior in Sprague-Dawley rat assessed as increase in spent time in open arms at 10 mg/kg, po administered 1 hr before stress-challenge by elevated plus-maze test; format: functional, organism-based; design: dose 10 mg/kg
Procedure, shortened: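 Male Sprague-Dawley rats (230–280 g) were dosed orally with compound in 0.5% MC, and tested 1 h after dosing. Rats were then placed on the elevated plus-maze (50 cm high) and video-tracked for 5 min for time in and entries into open arms. Results are mean ± S.E., n=16; vehicle vs drug by Dunnett test.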

[7] = target: T2, Corticotropin-releasing factor receptor 1 (Rattus norvegicus, UniProt P35353); assay: Antagonist activity at rat CRF1 receptor expressed in CHO-K1 cells assessed as inhibition of CRF-induced cAMP accumulation after 15 mins by cAMP enzyme immunoassay; format: functional, cell-based; procedure, shortened: as §1
T2 sequence (P35353 whole entry): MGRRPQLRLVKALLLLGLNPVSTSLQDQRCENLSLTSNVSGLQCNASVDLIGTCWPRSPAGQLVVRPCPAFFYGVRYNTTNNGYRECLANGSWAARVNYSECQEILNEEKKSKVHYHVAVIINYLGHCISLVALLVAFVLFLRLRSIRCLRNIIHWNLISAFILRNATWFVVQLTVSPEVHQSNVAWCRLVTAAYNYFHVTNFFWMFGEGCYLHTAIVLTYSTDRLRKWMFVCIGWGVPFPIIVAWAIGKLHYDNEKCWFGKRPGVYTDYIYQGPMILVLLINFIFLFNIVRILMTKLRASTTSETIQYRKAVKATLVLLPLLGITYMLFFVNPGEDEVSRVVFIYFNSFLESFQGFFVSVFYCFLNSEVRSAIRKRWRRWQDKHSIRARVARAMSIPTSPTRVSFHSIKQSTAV

[8] = Cmax in rat at 10 mg/kg, po; format: ADME, organism-based; design: dose 10 mg/kg, route oral; conditions: in vivo; procedure, shortened: as §2
[9] = Half life in rat at 1 mg/kg, iv; format: ADME, organism-based; design: dose 1 mg/kg, route intravenous; conditions: in vivo; procedure, shortened: as §2
[10] = Volume of distribution at steady state in rat at 1 mg/kg, iv; format: ADME, organism-based; design: dose 1 mg/kg, route intravenous; conditions: in vivo, read-out: Vdss; procedure, shortened: as §2
[11] = Half life in rat at 10 mg/kg, po; format: ADME, organism-based; design: dose 10 mg/kg, route oral; conditions: in vivo; procedure, shortened: as §2
[12] = Oral bioavailability in rat at 10 mg/kg; format: ADME, organism-based; conditions: in vivo; procedure, shortened: as §2
[13] = Tmax in rat at 10 mg/kg, po; format: ADME, organism-based; design: dose 10 mg/kg, route oral; conditions: in vivo; procedure, shortened: as §2

Row | Compound | pIC50 [1] | pEC50 [2] | other results
1 | CCC(CC)Nc1cc(N(C)c2ccc(OC)cc2Cl)nc2ncnn12 | 7.38 | 6.44 | –
2 | CCC(CC)n1ccc2c(Nc3ccc(OC)cc3Cl)nc3ccnn3c21 | 8.49 | 9.15 | –
3 | CCc1ccc(Oc2nc3ccnn3c3c2ccn3C(CC)CC)c(OC)c1 | 8.15 | 8.25 | –
4 | CCCN(CCC)c1c(CC)c(Nc2ccc(OC)cc2Cl)nc2ccnn12 | 8.38 | 8.07 | –
5 | CCCN(CCC)c1cc(N(CCOC)c2ccc(OC)cc2Cl)nc2ccnn12 | 6.17 | – | –
6 | CCCN(CCC)c1cc(N(CC2CC2)c2ccc(OC)cc2Cl)nc2ccnn12 | 6.67 | – | –
7 | CCCCc1c(Nc2ccc(OC)cc2Cl)nc2ccnn2c1N(CCC)CCC | 6.47 | – | –
8 | CCCN(CCC)c1c(C)c(Nc2ccc(OC)cc2Cl)nc2ccnn12 | 8.10 | 8.40 | AUC(0-inf) [3]: 96 ng·h/mL; Kp at 1 h [4]: 6.2; AUC(0-inf) [5]: 153 ng·h/mL; clearance [6]: 186 mL/min/kg; Activity (Rattus norvegicus): Active; pEC50 [7]: 7.09; Cmax [8]: 27.4 ng/mL; half-life [9]: 1.7 h; Vd [10]: 14.4 L/kg; half-life [11]: 3.4 h; bioavailability [12]: 16%; Tmax [13]: 4 h
9 | C=CCN(c1cc(N(CCC)CCC)n2nccc2n1)c1ccc(OC)cc1Cl | 8.36 | 7.54 | –
10 | CCCN(CCC)c1c(C)c(Nc2ccc(OC)cc2Cl)nc2nccn12 | 7.92 | 7.34 | –
11 | CCC(CC)Nc1cc(Nc2ccc(OC)cc2Cl)nc2ccnn12 | 7.85 | 6.95 | –
12 | CCCN(CCC)c1cc(N(C)c2ccc(OC)cc2Cl)nc2ncnn12 | 7.48 | 6.05 | –
13 | CCCN(CCC)c1cc(N(COC)c2ccc(OC)cc2Cl)nc2ccnn12 | 7.82 | 8.36 | –
14 | CCc1cc(OC)ccc1Nc1nc2ccnn2c2c1ccn2C(CC)CC | 8.62 | 8.46 | –
15 | CCc1cc(Cl)ccc1Nc1nc2ccnn2c2c1ccn2C(CC)CC | 8.33 | 8.41 | –
16 | CCC(CC)n1ccc2c(Cc3c(C)cc(C)cc3C)nc3ccnn3c21 | 8.15 | 7.49 | –

Row | Compound | pIC50 [1] | pEC50 [2] | other results
17 | CCCN(CCC)c1cc(N(CCC)c2ccc(OC)cc2Cl)nc2ccnn12 | 6.38 | 7.12 | –
18 | CCCN(CCC)c1cc(Nc2ccc(OC)cc2Cl)nc2ccnn12 | 7.21 | 7.28 | –
19 | CCCN(CCC)c1nc(N(C)c2ccc(OC)cc2Cl)nc2ccnn12 | 7.70 | 7.59 | –
20 | CCC(CC)n1ccc2c(Nc3c(C)cc(C)cc3C)nc3ccnn3c21 | 8.21 | 8.39 | –
21 | CCCN(CCC)c1c(OC)c(Nc2ccc(OC)cc2Cl)nc2ccnn12 | 7.89 | 6.05 | –
22 | CCC(CC)Nc1c(C)c(Nc2ccc(OC)cc2Cl)nc2ccnn12 | 8.13 | 8.13 | –
23 | CCCN(CCC)c1cc(N(CC)c2ccc(OC)cc2Cl)nc2ccnn12 | 7.50 | 7.73 | –
24 | CCCc1c(Nc2ccc(OC)cc2Cl)nc2ccnn2c1N(CCC)CCC | 7.49 | 7.02 | –
25 | CCCN(CCC)c1c(C2CCCC2)c(Nc2ccc(OC)cc2Cl)nc2ccnn12 | 6.51 | – | –
26 | CCCN(CCC)c1cc(N(CC)c2ccc(OC)cc2Cl)nc2nccn12 | 7.38 | 7.12 | –
27 | C=C(C)CN(c1cc(N(CCC)CCC)n2nccc2n1)c1ccc(OC)cc1Cl | 7.12 | 6.07 | –
28 | CCCN(CCC)c1cc(N(C)c2ccc(OC)cc2Cl)nc2nccn12 | 7.17 | – | –
29 | CCCN(CCC)c1c(C(C)C)c(Nc2ccc(OC)cc2Cl)nc2ccnn12 | 6.95 | 6.63 | –
30 | CCCN(CCC)c1cc(N(C)c2ccc(OC)cc2Cl)nc2ccnn12 | 7.70 | 7.01 | –
31 | CCCN(CCC)c1c(C)c(Nc2ccc(OC)cc2Cl)nc2ncnn12 | 8.10 | 8.05 | –
32 | CCC(CC)Nc1c(C)c(Nc2ccc(OC)cc2Cl)nc2ncnn12 | 7.80 | 7.24 | –

From ChEMBL document CHEMBL1828587, “Pyrazolo[1,5-a]pyrimidines, triazolo[1,5-a]pyrimidines and their tricyclic derivatives as corticotropin-releasing factor 1 (CRF₁) receptor antagonists” (Bioorg Med Chem, 2011)
